From ChEMBL document CHEMBL3751667, “Carbamate substituted 2-amino-4,6-diphenylpyrimidines as adenosine receptor antagonists” (Bioorg Med Chem Lett, 2016) come the findings set out here.

Converted amounts (≈) assume the structure as drawn. The source made the active and inactive calls. The rule behind the calls is not given here.

One series deals with T1, Adenosine receptor A1 (Rattus norvegicus, UniProt P25099).
T1 sequence (P25099 whole entry): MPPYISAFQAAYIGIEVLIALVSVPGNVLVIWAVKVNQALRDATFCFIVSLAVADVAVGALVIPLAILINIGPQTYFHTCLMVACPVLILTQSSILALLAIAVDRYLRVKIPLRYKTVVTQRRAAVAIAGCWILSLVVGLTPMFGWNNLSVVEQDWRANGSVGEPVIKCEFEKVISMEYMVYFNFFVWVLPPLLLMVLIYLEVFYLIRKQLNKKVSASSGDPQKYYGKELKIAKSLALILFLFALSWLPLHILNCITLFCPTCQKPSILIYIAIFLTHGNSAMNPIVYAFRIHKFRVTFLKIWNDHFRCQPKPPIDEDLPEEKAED
As to the kind of experiment: Displacement of [3H]DPCPX from adenosine A1 receptor in Sprague-Dawley rat whole brain after 1 hr by scintillation counting.

The target of another series is Adenosine receptor A2a (Rattus norvegicus, UniProt P30543). As to the kind of experiment: Displacement of [3H]NECA from adenosine A2A receptor in Sprague-Dawley rat striatal membrane after 1 hr by scintillation counting. On the set-up: species or system Striatum.
Chain of Adenosine receptor A2a (P30543 whole entry): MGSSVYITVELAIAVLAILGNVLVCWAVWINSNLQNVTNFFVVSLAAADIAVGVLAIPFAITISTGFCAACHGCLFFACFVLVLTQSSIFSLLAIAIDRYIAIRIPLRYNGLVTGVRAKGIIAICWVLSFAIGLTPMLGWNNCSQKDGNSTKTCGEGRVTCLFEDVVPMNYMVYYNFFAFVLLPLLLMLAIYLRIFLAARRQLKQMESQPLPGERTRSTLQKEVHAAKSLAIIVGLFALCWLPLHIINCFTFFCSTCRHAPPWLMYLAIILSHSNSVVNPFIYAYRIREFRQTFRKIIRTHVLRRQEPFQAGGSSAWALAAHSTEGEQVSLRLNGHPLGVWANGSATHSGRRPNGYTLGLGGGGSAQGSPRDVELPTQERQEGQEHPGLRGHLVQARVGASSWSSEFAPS
The species entered for series [1] is Rattus norvegicus. The series is described as follows: Selectivity ratio of Ki for adenosine A2A receptor in Sprague-Dawley rat striatal membrane to Ki for adenosine A1 receptor in Sprague-Dawley rat whole brain. The method in brief: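 Index calculated as A2A Ki divided by A1 Ki. Both Ki values come from radioligand binding assays and are given as the mean ± SEM of duplicate determinations.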

Series [2] relates to Rattus norvegicus. As to the kind of experiment: Reversal of haloperidol-induced catalepsy in Sprague-Dawley rat at 0.4 to 2 mg/kg, ip after 60 mins relative to control. Type of series: functional, organism-based. Summed up: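 Sprague–Dawley rats, drug naïve, three groups; all given haloperidol 5.0 mg/kg i.p. to induce catalepsy. Thirty minutes later: DMSO (control) or test compound at 0.4 or 2 mg/kg. Catalepsy scored by standard bar test 60 minutes after first injection; compared with haloperidol + vehicle group by one-way ANOVA and Dunnett's post test.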

Series [3] is described as follows: n-octanol-potassium phosphate buffer partition coefficient, log D of the compound at pH 7.4 by shake flask method. Type of series: physicochemical. Summed up: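 Shake flask method; hydrophilic phase potassium phosphate buffer pH 7.4, hydrophobic phase n-octanol.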
Series [4] is described as follows: Solubility of the compound at 4.5 mg after 24 hrs by HPLC analysis. Type of series: physicochemical. The method in brief: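 Water solubility: excess compound shaken in water at 37 °C.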

For `CC(C)N(C(=O)Oc1cccc(-c2cc(-c3ccccc3)nc(N)n2)c1)C(C)C`, the Ki at Adenosine receptor A1 came out at 0.175 nM; at Adenosine receptor A2a it was 12.1 nM. Further, the Ratio Ki in the series filed under Rattus norvegicus [1] came out at 69.
As for `Nc1nc(-c2ccccc2)cc(-c2cccc(OC(=O)N3CCCC3)c2)n1`, the values for the Ki on Adenosine receptor A1 and at Adenosine receptor A2a were 0.835 nM and 24.8 nM, respectively. Also, the Ratio Ki in the series listed under Rattus norvegicus [1] is 30.
In the same order, the values of `CN(C(=O)Oc1cccc(-c2cc(-c3ccccc3)nc(N)n2)c1)c1ccccc1` are 1.07 nM, 39.9 nM and 37.
As for `Nc1nc(-c2ccccc2)cc(-c2cccc(OC(=O)N3CCOCC3)c2)n1`, the Ki came to 2.65 nM at Adenosine receptor A1 and 3.5 nM on Adenosine receptor A2a. Moreover, the Ratio Ki in the series listed under Rattus norvegicus [1] was found to be 1.3. Also, in the series on Rattus norvegicus [2], the result was Active.
As to `CCN(CC)C(=O)Oc1cccc(-c2cc(-c3ccccc3)nc(N)n2)c1`, the Ki on Adenosine receptor A1 is 0.468 nM; on Adenosine receptor A2a, 22.8 nM. Also, the Ratio Ki in the series filed under Rattus norvegicus [1] turned out to be 49.
The matching figures for `Nc1nc(-c2ccccc2)cc(-c2cccc(OC(=O)N3CCCCC3)c2)n1`: 1.95 nM, 8.94 nM and 4.6.
The matching figures for `CN(C)C(=O)Oc1cccc(-c2cc(-c3ccccc3)nc(N)n2)c1`: 2.06 nM, 51.9 nM and 25.
The matching figures for `Nc1nc(-c2ccccc2)cc(-c2cccc(OC(=O)N(c3ccccc3)c3ccccc3)c2)n1`: 10.7 nM, 451 nM and 42.
Regarding `CN1CCN(C(=O)Oc2cccc(-c3cc(-c4ccccc4)nc(N)n3)c2)CC1`, the results for the Ki on Adenosine receptor A1 and on Adenosine receptor A2a were 2.04 nM and 1.58 nM, respectively. Besides, the logD in series [3] stood at 4.03. The solubility at 24 h in series [4] amounted to 0.22 µM (≈ 0.0857 µg/mL). Moreover, in the series listed under Rattus norvegicus [1], the Ratio Ki turned out to be 0.8. Also, the result in the series on Rattus norvegicus [2] was inactive.
